Calls of active or inactive are those of the source. No cut-off for these calls is given here.

Experimental findings from ChEMBL document CHEMBL1146324, “Discovery of (Z)-2-phenyl-3-(1H-pyrrol-2-yl)acrylonitrile derivatives active against Haemonchus contortus and Ctenocephalides felis (cat flea)” (2007) are described below.

For experiment [1], the system named is Ctenocephalides felis. Briefly: Parasiticidal activity against Ctenocephalides felis after 24 hrs. It is filed as functional. The arrangement: concentration or dose not given beside the values. Summed up: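 Single-dose in vitro cat flea assay: compound in acetone (0.5 mL) coated on the base of four 100 mL flasks at 1.26 µg/cm². Flasks held at 25 ± 1 °C and 75 ± 5% humidity for 24 h. Dead fleas counted per flask, and pooled data expressed as percent mortality.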

For experiment [2], the system named is Haemonchus contortus. Briefly: Parasiticidal activity against Haemonchus contortus McMaster. It is filed as functional. The method, boiled down:
(§1)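 Larval development assay with Haemonchus contortus larvae. The endpoint was LD99, and the assay was performed by an external screening contractor.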

In experiment [3] the test system is Ctenocephalides felis. Briefly: Parasiticidal activity against Ctenocephalides felis. It is filed as functional.
For experiment [4], the system named is Ctenocephalides felis. Briefly: Parasiticidal activity against Ctenocephalides felis after 8 hrs. In kind it is functional. Summed up: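 Cat flea contact assay: compound applied in acetone to the base of four flasks at 1.26 µg/cm², held at 25 ± 1 °C and 75 ± 5% humidity. Dead fleas counted at 8 h, and pooled counts converted to percent mortality.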
For experiment [5], the system named is Teladorsagia circumcincta. Description: Parasiticidal activity against Ostertagia circumcincta McMaster. It is filed as functional.
For experiment [6], the system named is Haemonchus contortus. Briefly: Parasiticidal activity against levamisole-resistant Haemonchus contortus Lawes. It is filed as functional. The method, boiled down: as §1
Experiment [7] concerns Trichostrongylus colubriformis. Description: Parasiticidal activity against Trichostrongylus colubriformis. It is filed as functional.
The nature of experiment [8]: Cytotoxicity against mouse NS1 cells. In kind it is functional.
Experiment [9] relates to Saccharomyces cerevisiae. Description: Parasiticide activity against Saccharomyces cerevisiae. It is filed as functional, organism-based.
In experiment [10] the test system is Haemonchus contortus. Briefly: Parasiticidal activity against benzimidazole-resistant Haemonchus contortus Lawes. In kind it is functional. The method, boiled down:
as §1

Experiment [11] has as its system Haemonchus contortus. Briefly: Parasiticidal activity against avermectin-resistant Haemonchus contortus CAVR. In kind it is functional. The method, boiled down: as §1
In experiment [12] the test system is Bacillus subtilis. Description: Parasiticidal activity against Bacillus subtilis. It is filed as functional.

On to `N#C/C(=C\c1cc(Br)c[nH]1)c1ccc(Cl)c(Cl)c1`, for which the Activity in experiment [1] was found to be 19%. Also, the LD99 in experiment [2] was found to be 7.3 µM.
The corresponding values for `CC(C)=CCn1cccc1/C=C(\C#N)c1ccc(Cl)cc1` are 0% and above 51 µM.
The like results for `Cc1ccc(S(=O)(=O)n2cccc2/C=C(\C#N)c2ccc(Cl)cc2)cc1` were, in that order, 0% and 31 µM.
In experiment [1], `N#C/C(=C\c1ccc[nH]1)c1ccc(F)c(Cl)c1` returned an Activity of 5%. For the same molecule, the LD99 in experiment [2] came to 5.1 µM.
With `N#C/C(=C\c1cc(Br)c[nH]1)c1cccc(F)c1`, in experiment [1], the Activity was found to be 18%. The molecule further returned an LD99 in experiment [2] of 38 µM.
The corresponding values for `COC(=O)n1cccc1/C=C(\C#N)c1ccc(Cl)cc1` are 16% and 4.4 µM.
The like results for `N#C/C(=C\c1ccc[nH]1)c1ccccc1Br` were, in that order, 30% and 12 µM.
For the molecule `CC(C)(C)c1ccc(/C(C#N)=C/c2ccc[nH]2)cc1`, the LC50 in experiment [3] came to 0.48 ug/sq.cm. Moreover, the Activity in experiment [1] is reported as 87%. The molecule further came in with an LD99 in experiment [2] of 13 µM.
The corresponding values for `N#C/C(=C\c1ccc[nH]1)c1ccc(F)cc1` are 0.3 ug/sq.cm, 78% and 2 µM.
`N#C/C(=C\c1ccc[nH]1)c1ccc(Cl)cc1Cl` displayed an Activity in experiment [1] of 8%. Also, in experiment [2], the LD99 turned out to be 11 µM.
For the molecule `CC(C)c1ccc(/C(C#N)=C/c2ccc[nH]2)cc1`, in experiment [3], the LC50 is recorded as 1.32 ug/sq.cm. The Activity in experiment [1] is on record as 100%.
In [1], `N#C/C(=C\c1ccc[nH]1)c1ccc(F)c(F)c1` had an Activity of 17%. This molecule also returned an LD99 in [2] of 7.6 µM.
Take `N#C/C(=C\c1ccc[nH]1)c1ccccc1Cl`: in experiment [1], the Activity is 19%. In experiment [2], this molecule returned an LD99 of 12 µM.
The like results for `CCN(CC)C(=O)n1cccc1/C=C(\C#N)c1ccc(Cl)cc1` were, in that order, 8% and 11 µM.
In experiment [1], `N#C/C(=C\c1ccc[nH]1)c1ccc(-c2ccccc2)cc1` registered an Activity of 46%. For the same molecule, the LD99 in [2] was 28 µM.
In turn, `N#C/C(=C\c1ccc[nH]1)c1ccccc1C(F)(F)F` displayed an Activity in experiment [1] of 14%.
As to `N#C/C(=C\c1ccc[nH]1)c1ccccc1`, in experiment [3], the LC50 is on record as 0.26 ug/sq.cm. The same molecule returned an Activity in experiment [1] of 98%. The LD99 in experiment [2] came to 2.4 µM.
The molecule `N#C/C(=C\c1ccc[nH]1)c1ccc(C#N)cc1` had an Activity in experiment [1] of 44%. In addition, in [2], the LD99 is 46 µM.
The corresponding values for `CN(C)C(=S)n1cccc1/C=C(\C#N)c1ccc(Cl)cc1` are 19% and 32 µM.
The like results for `N#C/C(=C\c1cccn1C(=O)c1ccccc1)c1ccc(Cl)cc1` were, in that order, 6% and 3.8 µM.
The like results for `CCc1ccc(/C(C#N)=C/c2ccc[nH]2)cc1` were, in that order, 58% and 4 µM.
`N#C/C(=C\c1ccc[nH]1)c1ccccc1F` displayed an LC50 in experiment [3] of 0.59 ug/sq.cm. Moreover, the Activity in experiment [1] stood at 92%. The LD99 in experiment [2] is 12 µM.
In [4], `Cn1cccc1/C=C(\C#N)c1ccc(Cl)cc1` returned an Activity of 13%. Moreover, the LD99 in [2] was found to be 7.8 µM.
Consider `N#C/C(=C\c1ccc[nH]1)c1ccc(F)cc1Cl`, for which the Activity in [1] was 30%. The molecule further showed an LD99 in [2] of 12 µM.
As to `Cc1cc(C(C#N)c2ccc(Cl)cc2)c(Cl)cc1NC(=O)c1cc(I)cc(I)c1O` (stereo unspecified) [CLOSANTEL], in [2], the LD99 amounted to 9.4 µM.
`CCOCn1cccc1/C=C(\C#N)c1ccc(Cl)cc1` displayed an Activity in experiment [4] of 6%. Besides, the LD99 in [2] was determined as 19 µM.
In experiment [1], `N#C/C(=C\c1ccc[nH]1)c1ccc(I)cc1` yielded an Activity of 14%. Also, the LD99 in experiment [2] was found to be 2.2 µM.
With IVERMECTIN, the LD99 in experiment [2] worked out at 0.0057 µM.
As to `N#C/C(=C\c1ccc[nH]1)c1cccc(F)c1`, the LC50 in experiment [3] worked out at 0.78 ug/sq.cm. For the same molecule, in experiment [1], the Activity came out at 78%. Also, the LD99 in experiment [2] was 8 µM.
`N#C/C(=C\c1cc(Br)c[nH]1)c1cccc(C(F)(F)F)c1`: the LD99 in experiment [2] was found to be 9.5 µM.
Take `N#C/C(=C\c1ccc[nH]1)c1cccc(Cl)c1`: the Activity in experiment [1] was found to be 28%. In [2], this molecule gave an LD99 of 3.3 µM.
In turn, `N#C/C(=C\c1ccc[nH]1)c1ccc(Cl)cc1` had an LC50 in experiment [3] of 0.17 ug/sq.cm. This molecule showed an Activity in experiment [4] of 95%. The LD99 in experiment [2] turned out to be 1.8 µM.
As for `N#C/C(=C\c1ccc[nH]1)c1ccc(F)cc1F`, the Activity in experiment [1] is recorded as 5%. The molecule further yielded an LD99 in [2] of 11 µM.
The corresponding values for `N#C/C(=C\c1ccc[nH]1)c1ccc(C(F)(F)F)cc1` are 20% and 3.1 µM.
The corresponding values for `N#C/C(=C\c1cccn1Cc1ccccc1)c1ccc(Cl)cc1` are 3% and 44 µM.
The corresponding values for `N#C/C(=C\c1ccc[nH]1)c1c(F)cccc1Cl` are 7% and above 61 µM.
As for `COc1ccccc1/C(C#N)=C/c1ccc[nH]1`, in experiment [1], the Activity is 9%.
With `N#C/C(=C\c1ccc[nH]1)c1ccccc1C#N`, the Activity in [1] came out at 11%. Moreover, in experiment [2], the LD99 was above 68 µM.
The corresponding values for `N#C/C(=C\c1ccc[nH]1)c1c(F)cccc1F` are 17% and 52 µM.
As to `N#C/C(=C\c1ccc[nH]1)c1ccc(Cl)c(Cl)c1`, the Activity in experiment [1] is on record as 41%. For the same molecule, in experiment [2], the LD99 turned out to be 2.9 µM.
The corresponding values for `Cc1cccc(/C(C#N)=C/c2ccc[nH]2)c1` are 42% and 6 µM.
For `N#C/C(=C\c1ccc[nH]1)c1cccc(Br)c1`, the Activity in [1] worked out at 24%. In experiment [2], this molecule gave an LD99 of 3.4 µM.
For the molecule `N#Cc1nn(-c2c(Cl)cc(C(F)(F)F)cc2Cl)c(N)c1[S+]([O-])C(F)(F)F` (stereo unspecified) [FIPRONIL], the LC50 in experiment [3] was 0.018 ug/sq.cm.
As to `N#C/C(=C\c1cc(Br)c[nH]1)c1ccc(F)cc1`, in experiment [1], the Activity was determined as 15%. In experiment [2], this molecule had an LD99 of 17 µM.
Take `N#C/C(=C\c1cc(Br)c[nH]1)c1ccc(Cl)cc1`: in [1], the Activity turned out to be 23%. Also, the LD99 in experiment [2] worked out at 1.5 µM.
The like results for `N#C/C(=C\c1cc(Cl)c(Cl)[nH]1)c1ccc(Cl)cc1` were, in that order, 15% and 10 µM.
The like results for `N#C/C(=C\c1ccc[nH]1)c1cccc(Oc2ccccc2)c1` were, in that order, 10% and 11 µM.
For `Cc1ccccc1/C(C#N)=C/c1ccc[nH]1`, the LC50 in [3] worked out at 0.08 ug/sq.cm. For the same molecule, the Activity in [1] amounted to 100%. For the same molecule, the LD99 in experiment [2] is 18 µM.
On to `COc1ccc(/C(C#N)=C/c2ccc[nH]2)cc1`, for which the Activity in experiment [1] turned out to be 31%. The LD99 in experiment [2] stood at 6.7 µM.
As for `N#CC(C#N)=Cc1cc(Cl)c(Cl)[nH]1`, the LD99 in [5] came out at 2.2 µM; in experiment [6] it was 2.2 µM; in [7], 9 µM; in experiment [8], 13 µM; in [10], 2.2 µM; in [2] it was 1.8 µM. Besides, the LD99 in [11] stood at 2.2 µM; in experiment [12], 1.7 µM. Besides, the outcome in experiment [3] and in [9] was inactive.
As for `Cc1ccc(/C(C#N)=C/c2ccc[nH]2)cc1`, the Activity in experiment [1] is listed as 69%. In addition, in [2], the LD99 came out at 4.5 µM.
As to `CC(C)(C)OC(=O)n1cccc1/C=C(\C#N)c1ccc(Cl)cc1`, in experiment [1], the Activity was 9%. The LD99 in experiment [2] came to 11 µM.
The corresponding values for `N#C/C(=C\c1ccc[nH]1)c1ccc(Br)cc1` are 42% and 0.84 µM.
`N#C/C(=C\c1ccc[nH]1)c1ccccc1-c1ccccc1` returned an Activity in experiment [1] of 2%.
In experiment [1], `N#C/C(=C\c1ccc[nH]1)c1ccc([N+](=O)[O-])cc1` had an Activity of 6%. The molecule further returned an LD99 in [2] above 63 µM.
For `Cc1ccc(/C(C#N)=C/c2ccc[nH]2)c(C)c1`, the Activity in experiment [1] was 44%.
In experiment [2], `c1ccc([C@H]2CN3CCSC3=N2)cc1` [LEVAMISOLE] came in with an LD99 of 0.66 µM.
Molecule `CCC(=O)n1cccc1/C=C(\C#N)c1ccc(Cl)cc1` gave an Activity in experiment [1] of 12%. In addition, in [2], the LD99 is 1.3 µM.
Molecule `N#C/C(=C\c1ccc[nH]1)c1cccc(C(F)(F)F)c1` had an LC50 in experiment [3] of 9.9 ug/sq.cm. In experiment [1], this molecule showed an Activity of 56%. The LD99 in experiment [2] is 3.6 µM.
Take `N#C/C(=C\c1cc(Br)c[nH]1)c1ccc(C(F)(F)F)cc1`: in experiment [1], the Activity turned out to be 15%. In [2], this molecule had an LD99 above 44 µM.
The like results for `N#C/C(=C\c1ccc[nH]1)c1ccc(Cl)cc1F` were, in that order, 5% and 10 µM.
As to `N#C/C(=C\c1ccc[nH]1)c1cc(C(F)(F)F)cc(C(F)(F)F)c1`, in experiment [1], the Activity is recorded as 27%. The LD99 in [2] is above 45 µM.
